The values below come from ChEMBL document CHEMBL5046221, “Identification of Pyrimidine-Based Lead Compounds for Understudied Kinases Implicated in Driving Neurodegeneration” (J Med Chem, 2022).

Broadly, the IC50 is the concentration that inhibits the measured activity by half.

Data set [1] addresses Receptor tyrosine-protein kinase erbB-2 (Homo sapiens, UniProt P04626). In words: Inhibition of recombinant human ERBB2 (676 to 1255 residues) using poly(Glu:Tyr) as substrate incubated for 40 mins in presence of [gamma-33P-ATP] by radiometric scintillation assay. A digest of the protocol: (§1)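 Eurofins radiometric enzymatic assay with ATP at Km for each kinase. IC50 was derived from a 9-point dose–response curve run in duplicate.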

For data set [2], the target named is Tyrosine-protein kinase JAK2 (Homo sapiens) (UniProt O60674). Briefly: Inhibition of recombinant human JAK2 (808 to end residues) using KTFCGTPEYLAPEVRREPRILSEEEQEMFRDFDYIADWC as substrate at 1 uM incubated for 40 mins in presence of [gamma-33P-ATP] by radiometric scintillation assay relative to control. In outline: (§2)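 Eurofins radiometric kinase assay with ATP at Km for each kinase. Compound was tested at a single 1 μM concentration in duplicate, and the result is reported as percent of control.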

Data set [3] deals with T1, Serine/threonine-protein kinase 17A (Homo sapiens, UniProt Q9UEE5).
T1 sequence (Q9UEE5 whole entry): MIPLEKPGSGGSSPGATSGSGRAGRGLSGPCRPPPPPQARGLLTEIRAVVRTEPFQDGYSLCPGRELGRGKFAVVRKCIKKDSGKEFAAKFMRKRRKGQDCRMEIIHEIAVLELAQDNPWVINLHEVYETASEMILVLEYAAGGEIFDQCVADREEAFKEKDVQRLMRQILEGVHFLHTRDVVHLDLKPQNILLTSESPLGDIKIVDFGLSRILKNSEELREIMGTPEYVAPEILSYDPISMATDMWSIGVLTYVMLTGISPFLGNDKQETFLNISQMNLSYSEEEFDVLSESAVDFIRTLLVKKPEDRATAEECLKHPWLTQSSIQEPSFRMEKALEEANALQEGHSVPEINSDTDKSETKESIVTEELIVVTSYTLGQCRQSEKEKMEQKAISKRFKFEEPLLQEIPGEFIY
In words: Displacement of tracer K9 from NLuc fused DRAK1 (unknown origin) expressed in HEK293 cells by NanoBRET assay. The class given is cell-based. A general note: In BRET a luciferase serves as donor, and the signal depends on an acceptor being close.

The target of data set [4] is MAP/microtubule affinity-regulating kinase 3 (Homo sapiens, UniProt P27448). Briefly: Displacement of tracer K9 from NLuc fused MARK3 (unknown origin) expressed in HEK293 cells by NanoBRET assay. The class given is cell-based.
Sequence of MAP/microtubule affinity-regulating kinase 3 (P27448 whole entry, the tested form may be a part): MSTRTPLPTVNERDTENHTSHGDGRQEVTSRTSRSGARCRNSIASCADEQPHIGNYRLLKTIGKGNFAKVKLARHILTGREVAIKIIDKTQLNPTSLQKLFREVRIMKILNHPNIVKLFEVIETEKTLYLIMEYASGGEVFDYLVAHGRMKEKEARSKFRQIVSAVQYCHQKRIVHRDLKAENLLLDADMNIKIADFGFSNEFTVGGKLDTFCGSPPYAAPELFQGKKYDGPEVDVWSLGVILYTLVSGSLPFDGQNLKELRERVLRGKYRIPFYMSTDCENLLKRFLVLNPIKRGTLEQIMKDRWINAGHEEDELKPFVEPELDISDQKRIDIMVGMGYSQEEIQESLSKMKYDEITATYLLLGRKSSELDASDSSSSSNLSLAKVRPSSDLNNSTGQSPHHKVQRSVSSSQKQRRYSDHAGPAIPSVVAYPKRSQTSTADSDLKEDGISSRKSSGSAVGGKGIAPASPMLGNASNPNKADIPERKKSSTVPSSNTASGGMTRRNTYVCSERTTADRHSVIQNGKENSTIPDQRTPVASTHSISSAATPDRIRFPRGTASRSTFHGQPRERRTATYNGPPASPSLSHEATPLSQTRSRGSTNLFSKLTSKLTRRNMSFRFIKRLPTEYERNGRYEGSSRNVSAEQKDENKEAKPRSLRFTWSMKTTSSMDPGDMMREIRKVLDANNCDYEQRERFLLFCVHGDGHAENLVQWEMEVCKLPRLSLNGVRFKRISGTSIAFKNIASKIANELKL
Data set [5] concerns the target T2, Macrophage colony-stimulating factor 1 receptor (Homo sapiens, UniProt P07333). Briefly: Inhibition of recombinant human FMS (538 to end residues) using KKKSPGEYVNIEFG as substrate measured after 40 mins in presence of [gamma33P]ATP by radiometric scintillation counting method. In outline:
(§3)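 Eurofins radiometric kinase assay run at ATP equal to Km for each kinase. 9-point dose–response in duplicate gives the IC50.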

Data set [6] deals with T3, Non-receptor tyrosine-protein kinase TYK2 (Homo sapiens, UniProt P29597). In words: Inhibition of human TYK2 (875 to end residues) using GGMEDIYFEFMGGKKK as substrate measured after 40 mins in presence of [gamma33P]ATP by radiometric scintillation counting method. In outline:
as §1

Data set [7] concerns the target T2, Macrophage colony-stimulating factor 1 receptor. In words: Inhibition of NanoLuc-fused CSF1R (unknown origin) expressed in HEK293 cells incubated for 2 hrs by NanoBRET assay. It counts as cell-based.
A short description of data set [8]: Kinetic solubility of compound in PBS at pH 7.4 incubated for 24 hrs by chemiluminscent nitrogen detection method. The following applies: buffer, pH 7.4, 24 h. The class given is physicochemical. A digest of the protocol:
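Filtrates were quantified by total chemiluminescent nitrogen determination against a calibration curve, with correction for background nitrogen from DMSO and medium.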

Data set [9] is described as follows: Effective permeability in PBS at 7.4 incubated for 5 hrs by PAMPA analysis. The class given is ADME. The following applies: pH 7.4, 5 h. A digest of the protocol: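 PAMPA: DMSO stocks were diluted in PBS pH 7.4 and placed in the donor compartment, with PBS pH 7.4 in the acceptor, for 5 h. Both compartments were quantified by CLND against a calibration curve, with background nitrogen correction. Effective permeability was calculated from donor and acceptor concentrations using measured rather than assumed solubility.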
(In general: PAMPA measures passive passage across an artificial lipid membrane.)

Data set [10] is described as follows: Inhibition of human TTBK1 (1 to 479 residues) using Casein as substrate measured after 40 mins in presence of [gamma33P]ATP by scintillation counting method. In outline:
as §3

Data set [11] addresses T4, Serine/threonine-protein kinase TBK1 (Homo sapiens, UniProt Q9UHD2).
T4 sequence (Q9UHD2 whole entry): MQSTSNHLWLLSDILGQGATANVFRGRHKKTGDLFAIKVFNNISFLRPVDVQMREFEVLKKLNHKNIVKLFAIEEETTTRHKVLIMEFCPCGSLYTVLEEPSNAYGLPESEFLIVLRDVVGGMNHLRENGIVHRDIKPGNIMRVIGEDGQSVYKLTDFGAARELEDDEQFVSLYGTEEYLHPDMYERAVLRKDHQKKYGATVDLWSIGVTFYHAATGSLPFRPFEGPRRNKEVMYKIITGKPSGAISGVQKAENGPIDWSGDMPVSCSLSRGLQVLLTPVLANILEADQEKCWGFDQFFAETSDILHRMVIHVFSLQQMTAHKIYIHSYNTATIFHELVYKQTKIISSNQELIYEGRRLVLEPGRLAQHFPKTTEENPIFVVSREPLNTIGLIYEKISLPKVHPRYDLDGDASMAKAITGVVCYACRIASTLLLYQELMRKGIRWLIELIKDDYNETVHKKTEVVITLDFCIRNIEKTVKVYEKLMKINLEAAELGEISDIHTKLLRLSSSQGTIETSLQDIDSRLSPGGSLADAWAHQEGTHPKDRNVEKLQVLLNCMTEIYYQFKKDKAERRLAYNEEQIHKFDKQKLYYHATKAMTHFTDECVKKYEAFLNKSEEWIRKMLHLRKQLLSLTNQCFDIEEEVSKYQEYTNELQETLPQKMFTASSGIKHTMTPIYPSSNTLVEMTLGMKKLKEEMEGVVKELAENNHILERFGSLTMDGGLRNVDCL
In words: Displacement of tracer K5 from NLuc fused TBK1 (unknown origin) expressed in HEK293 cells by NanoBRET assay. It counts as cell-based. In outline: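 HEK293 cells grown in DMEM with 10% FBS at 37 °C, 5% CO2. NanoBRET assay run in dose–response per manufacturer's protocol with tracer K-5 at 0.5 μM. SEM calculated for assays run more than once.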

The target of data set [12] is T3, Non-receptor tyrosine-protein kinase TYK2. Briefly: Inhibition of NanoLuc-fused TYK2 (unknown origin) expressed in HEK293 cells incubated for 2 hrs by NanoBRET assay. The class given is cell-based. A digest of the protocol:
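Cellular NanoBRET target-engagement assays were run by Carna Biosciences to the manufacturer's protocol. Dose–response was in singlicate, with compounds tested at concentrations up to 10 μM.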

Data set [13] concerns the target T5, MAP/microtubule affinity-regulating kinase 4 (Homo sapiens, UniProt Q96L34).
T5 sequence (Q96L34 whole entry): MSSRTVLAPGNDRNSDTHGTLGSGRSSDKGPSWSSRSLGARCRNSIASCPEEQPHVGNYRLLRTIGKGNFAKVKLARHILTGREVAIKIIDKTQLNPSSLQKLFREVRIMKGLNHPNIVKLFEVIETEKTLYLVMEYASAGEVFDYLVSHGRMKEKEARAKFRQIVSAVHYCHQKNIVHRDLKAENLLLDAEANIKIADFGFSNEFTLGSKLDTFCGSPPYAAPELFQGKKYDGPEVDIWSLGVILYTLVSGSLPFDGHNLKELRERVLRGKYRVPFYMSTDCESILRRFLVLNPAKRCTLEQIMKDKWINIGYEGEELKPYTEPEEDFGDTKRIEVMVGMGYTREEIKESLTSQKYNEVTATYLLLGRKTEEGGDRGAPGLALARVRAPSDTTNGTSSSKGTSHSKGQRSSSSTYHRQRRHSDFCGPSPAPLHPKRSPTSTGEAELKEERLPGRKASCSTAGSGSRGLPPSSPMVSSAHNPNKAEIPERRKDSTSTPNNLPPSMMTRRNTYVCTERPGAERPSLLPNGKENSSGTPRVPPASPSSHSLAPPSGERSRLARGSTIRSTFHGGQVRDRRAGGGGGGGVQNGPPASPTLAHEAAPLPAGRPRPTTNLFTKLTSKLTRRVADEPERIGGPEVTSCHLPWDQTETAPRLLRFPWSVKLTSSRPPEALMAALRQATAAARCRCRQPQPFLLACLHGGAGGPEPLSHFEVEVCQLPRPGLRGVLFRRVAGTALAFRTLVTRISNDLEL
In words: Displacement of tracer K5 from NLuc fused MARK4 (unknown origin) expressed in HEK293 cells by NanoBRET assay. It counts as cell-based.

The target of data set [14] is MAP kinase-interacting serine/threonine-protein kinase 2 (Homo sapiens, UniProt Q9HBH9). Briefly: Inhibition of full length recombinant human MKNK2 using myelin basic protein as substrate incubated for 40 mins in presence of [gamma-33P-ATP] by radiometric scintillation assay. A digest of the protocol:
as §3

Data set [15] addresses T6, Serine/threonine-protein kinase 17B (Homo sapiens) (UniProt O94768).
T6 sequence (whole entry): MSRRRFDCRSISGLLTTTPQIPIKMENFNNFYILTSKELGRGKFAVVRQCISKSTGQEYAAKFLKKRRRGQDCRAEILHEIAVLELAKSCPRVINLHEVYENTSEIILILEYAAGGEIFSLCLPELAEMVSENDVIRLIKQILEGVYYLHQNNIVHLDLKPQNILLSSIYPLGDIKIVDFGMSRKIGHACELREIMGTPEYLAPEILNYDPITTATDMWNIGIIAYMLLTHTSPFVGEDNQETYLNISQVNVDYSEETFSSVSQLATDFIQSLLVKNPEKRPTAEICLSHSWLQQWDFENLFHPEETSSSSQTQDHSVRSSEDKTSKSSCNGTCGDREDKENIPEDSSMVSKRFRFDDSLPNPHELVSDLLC
Briefly: Inhibition of full length recombinant human DRAK2 using KKRPQRRYSNVF as substrate at 1 uM incubated for 120 mins in presence of [gamma-33P-ATP] by radiometric scintillation assay relative to control. In outline: as §2

Data set [16] deals with Serine/threonine-protein kinase 32B (Homo sapiens, UniProt Q9NY57). Briefly: Inhibition of full length recombinant human YANK2 using casein as substrate incubated for 120 mins in presence of [gamma-33P-ATP] by radiometric scintillation assay. In outline: as §1
Sequence of Serine/threonine-protein kinase 32B (Q9NY57 whole entry, the tested form may be a part): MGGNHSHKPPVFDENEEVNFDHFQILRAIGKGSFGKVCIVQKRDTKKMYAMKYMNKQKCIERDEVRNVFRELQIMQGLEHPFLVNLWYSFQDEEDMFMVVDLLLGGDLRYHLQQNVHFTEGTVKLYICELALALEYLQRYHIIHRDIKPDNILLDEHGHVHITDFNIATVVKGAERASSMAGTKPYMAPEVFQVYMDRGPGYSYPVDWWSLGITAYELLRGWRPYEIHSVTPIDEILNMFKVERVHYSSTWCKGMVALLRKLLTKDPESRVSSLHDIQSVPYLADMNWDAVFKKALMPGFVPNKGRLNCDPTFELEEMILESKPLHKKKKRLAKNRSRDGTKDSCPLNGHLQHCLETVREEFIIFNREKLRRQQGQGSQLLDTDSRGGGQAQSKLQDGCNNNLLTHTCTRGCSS
Data set [17] concerns the target Serine/threonine-protein kinase SIK2 (Homo sapiens, UniProt Q9H0K1). In words: Inhibition of recombinant human SIK2 (1 to 276 residues) using KKKVSRSGLYRSPSMPENLNRPR as substrate measured after 40 mins in presence of [gamma33P]ATP by radiometric scintillation counting method. In outline:
as §3

Data set [18] concerns the target Serine/threonine-protein kinase 17B (Homo sapiens, UniProt O94768). In words: Inhibition of recombinant human DRAK2 using KKRPQRRYSNVF as substrate after 120 mins in presence of [gamma-33ATP] by scintillation counting based radiometry assay. A digest of the protocol: as §1
The target in data set [19] is AP2-associated protein kinase 1 (Homo sapiens, UniProt Q2M2I8). In words: Inhibition of human AAK1 using peptide as substrate incubated for 120 mins in presence of [gamma-33ATP] by scintillation counting based radiometry assay. In outline: as §3
Data set [20] has as its target T1, Serine/threonine-protein kinase 17A. In words: Inhibition of recombinant human DRAK1 using KKLNRTLSFAEPG as substrate after 40 mins in presence of [gamma-33ATP] by scintillation counting based radiometry assay. A digest of the protocol:
as §3

The target in data set [21] is BMP-2-inducible protein kinase (Homo sapiens, UniProt Q9NSY1). In words: Residual activity of human BMP2K at 1 uM using peptide as substrate incubated for 120 mins in presence of [gamma-33P-ATP] by radiometric scintillation assay relative to control.

T3 sequence (P29597 whole entry): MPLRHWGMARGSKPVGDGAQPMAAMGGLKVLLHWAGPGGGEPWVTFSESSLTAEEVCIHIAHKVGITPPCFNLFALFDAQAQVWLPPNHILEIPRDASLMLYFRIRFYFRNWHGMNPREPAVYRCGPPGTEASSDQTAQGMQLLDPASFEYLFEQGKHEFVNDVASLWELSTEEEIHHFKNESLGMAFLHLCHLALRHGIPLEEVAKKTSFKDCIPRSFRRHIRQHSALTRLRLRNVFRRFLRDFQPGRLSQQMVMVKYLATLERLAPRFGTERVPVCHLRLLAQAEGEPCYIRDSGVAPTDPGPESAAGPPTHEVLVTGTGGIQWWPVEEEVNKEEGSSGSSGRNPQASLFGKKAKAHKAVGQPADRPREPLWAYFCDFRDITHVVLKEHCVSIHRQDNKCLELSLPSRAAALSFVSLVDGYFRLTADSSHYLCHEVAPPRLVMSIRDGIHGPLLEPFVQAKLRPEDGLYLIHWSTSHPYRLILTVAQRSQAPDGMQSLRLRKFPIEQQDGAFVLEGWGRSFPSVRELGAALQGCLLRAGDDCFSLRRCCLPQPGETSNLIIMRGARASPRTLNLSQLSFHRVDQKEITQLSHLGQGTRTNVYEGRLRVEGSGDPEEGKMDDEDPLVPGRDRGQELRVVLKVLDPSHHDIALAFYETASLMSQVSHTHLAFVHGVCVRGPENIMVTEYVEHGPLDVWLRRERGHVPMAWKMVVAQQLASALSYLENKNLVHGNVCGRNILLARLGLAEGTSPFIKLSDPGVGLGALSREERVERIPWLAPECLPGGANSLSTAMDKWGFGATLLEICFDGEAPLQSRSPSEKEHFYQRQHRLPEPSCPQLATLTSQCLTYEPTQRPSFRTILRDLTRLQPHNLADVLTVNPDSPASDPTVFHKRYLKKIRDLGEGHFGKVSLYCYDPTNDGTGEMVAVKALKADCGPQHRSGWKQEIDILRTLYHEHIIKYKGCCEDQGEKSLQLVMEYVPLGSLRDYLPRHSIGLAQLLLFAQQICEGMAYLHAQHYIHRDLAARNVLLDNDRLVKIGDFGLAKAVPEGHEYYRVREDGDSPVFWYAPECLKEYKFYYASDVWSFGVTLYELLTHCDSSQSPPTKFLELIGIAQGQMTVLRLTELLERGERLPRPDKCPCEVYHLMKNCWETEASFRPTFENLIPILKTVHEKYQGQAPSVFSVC
T2 sequence (P07333 whole entry): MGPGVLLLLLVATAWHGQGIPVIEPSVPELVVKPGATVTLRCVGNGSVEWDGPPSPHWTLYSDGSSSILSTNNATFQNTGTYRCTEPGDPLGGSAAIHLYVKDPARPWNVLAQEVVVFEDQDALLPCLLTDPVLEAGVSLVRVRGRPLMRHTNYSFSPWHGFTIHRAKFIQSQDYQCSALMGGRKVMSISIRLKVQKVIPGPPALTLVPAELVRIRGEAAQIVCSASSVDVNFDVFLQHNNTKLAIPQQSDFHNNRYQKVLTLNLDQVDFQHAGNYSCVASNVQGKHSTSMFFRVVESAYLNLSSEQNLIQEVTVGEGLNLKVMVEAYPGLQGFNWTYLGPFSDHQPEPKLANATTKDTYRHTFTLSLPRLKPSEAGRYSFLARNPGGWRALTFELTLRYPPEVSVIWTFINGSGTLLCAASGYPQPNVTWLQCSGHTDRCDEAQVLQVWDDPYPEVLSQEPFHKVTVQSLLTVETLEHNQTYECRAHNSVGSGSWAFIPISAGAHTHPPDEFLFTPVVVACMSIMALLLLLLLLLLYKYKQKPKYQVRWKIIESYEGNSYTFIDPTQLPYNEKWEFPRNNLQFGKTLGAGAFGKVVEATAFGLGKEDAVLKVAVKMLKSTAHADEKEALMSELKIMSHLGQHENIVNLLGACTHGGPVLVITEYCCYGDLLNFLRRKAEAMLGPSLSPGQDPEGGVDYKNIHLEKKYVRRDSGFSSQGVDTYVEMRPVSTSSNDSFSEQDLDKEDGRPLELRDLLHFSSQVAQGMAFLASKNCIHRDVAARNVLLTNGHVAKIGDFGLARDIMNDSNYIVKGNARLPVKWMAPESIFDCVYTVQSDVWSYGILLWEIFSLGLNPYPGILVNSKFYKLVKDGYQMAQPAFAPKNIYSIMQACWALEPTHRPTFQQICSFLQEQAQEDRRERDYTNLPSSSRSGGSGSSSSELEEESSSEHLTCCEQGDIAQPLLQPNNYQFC
Sequence of MAP kinase-interacting serine/threonine-protein kinase 2 (Q9HBH9 whole entry): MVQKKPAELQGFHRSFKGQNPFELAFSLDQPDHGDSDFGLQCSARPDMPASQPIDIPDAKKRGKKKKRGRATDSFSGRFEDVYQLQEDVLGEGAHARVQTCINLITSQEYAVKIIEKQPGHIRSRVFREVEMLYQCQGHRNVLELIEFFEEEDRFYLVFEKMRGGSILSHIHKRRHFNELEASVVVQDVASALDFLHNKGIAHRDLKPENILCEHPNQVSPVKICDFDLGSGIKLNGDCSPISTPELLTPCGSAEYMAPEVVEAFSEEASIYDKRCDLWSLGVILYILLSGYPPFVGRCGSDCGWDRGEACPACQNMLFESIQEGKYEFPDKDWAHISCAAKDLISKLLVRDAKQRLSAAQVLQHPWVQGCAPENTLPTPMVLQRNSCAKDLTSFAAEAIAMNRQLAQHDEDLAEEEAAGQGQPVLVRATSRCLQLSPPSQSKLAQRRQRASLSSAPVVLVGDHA
Sequence of Serine/threonine-protein kinase SIK2 (Q9H0K1 whole entry, the tested form may be a part): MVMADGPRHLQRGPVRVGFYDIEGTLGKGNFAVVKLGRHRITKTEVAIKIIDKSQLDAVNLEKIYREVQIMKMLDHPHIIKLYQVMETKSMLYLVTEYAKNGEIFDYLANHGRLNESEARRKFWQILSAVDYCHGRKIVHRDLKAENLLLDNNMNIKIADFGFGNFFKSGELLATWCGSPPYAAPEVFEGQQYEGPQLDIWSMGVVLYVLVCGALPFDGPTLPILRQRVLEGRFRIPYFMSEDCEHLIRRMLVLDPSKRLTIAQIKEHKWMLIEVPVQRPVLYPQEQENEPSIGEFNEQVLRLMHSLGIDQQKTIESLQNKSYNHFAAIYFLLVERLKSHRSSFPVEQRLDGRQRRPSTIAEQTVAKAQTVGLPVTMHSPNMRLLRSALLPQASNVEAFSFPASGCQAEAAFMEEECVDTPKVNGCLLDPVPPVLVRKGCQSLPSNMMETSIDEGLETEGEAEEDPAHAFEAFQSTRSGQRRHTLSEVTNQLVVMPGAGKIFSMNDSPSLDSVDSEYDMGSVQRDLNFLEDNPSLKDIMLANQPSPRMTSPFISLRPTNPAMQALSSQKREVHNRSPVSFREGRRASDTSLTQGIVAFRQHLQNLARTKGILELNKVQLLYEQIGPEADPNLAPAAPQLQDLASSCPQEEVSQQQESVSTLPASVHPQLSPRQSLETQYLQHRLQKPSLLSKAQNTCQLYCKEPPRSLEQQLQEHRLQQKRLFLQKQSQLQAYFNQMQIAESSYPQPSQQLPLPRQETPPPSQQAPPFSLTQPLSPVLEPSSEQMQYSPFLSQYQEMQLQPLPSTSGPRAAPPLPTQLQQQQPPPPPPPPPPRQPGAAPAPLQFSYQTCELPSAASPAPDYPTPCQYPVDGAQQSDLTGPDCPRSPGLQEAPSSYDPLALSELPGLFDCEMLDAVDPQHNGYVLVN

For the compound `NS(=O)(=O)c1ccc(CNc2ccnc(Nc3cccc(CN4CCOCC4)c3)n2)cc1`, the 50% inhibitory concentration (IC50) is more than 10 µM in [1]; more than 10 µM in data set [3]; more than 10 µM in data set [4]; 0.091 µM in data set [5]; 0.276 µM in data set [6]; 5.06 µM in [7]. Also, the IC50 in [10] is 2.74 µM; in data set [11], more than 10 µM; in [12], more than 10 µM; in data set [13] it was more than 10 µM. Besides, in data set [2], the % control came out at 54%. The Kinetic solubility in data set [8] amounted to 176 µM. For the same compound, the Peff in data set [9] is recorded as 4.56 10^-7 cm/s.
With `Cc1nn(CC(F)(F)F)cc1Nc1nccc(NCCCNC(=O)C2CCC2)n1`, the concentration for half-maximal inhibition (IC50) in [14] was 2.87 µM; in [3] it was more than 10 µM; in [4], more than 10 µM; in [11] it was more than 10 µM; in data set [13], more than 10 µM; in data set [16] it was more than 10 µM. In addition, in [15], the % control came out at 60%. Also, the Kinetic_solubility in data set [8] came out at 174.6 µM. Also, the Peff in data set [9] was 2.39 10^-6 cm/s.
Take `O=C(NCCCNc1ccnc(Nc2cccc(NC(=O)N3CCCC3)c2)n1)C1CCC1`: the IC50 in data set [17] is 0.481 µM; in [14], 0.769 µM; in data set [18] it was 0.161 µM; in data set [3], 2.31 µM; in data set [4], more than 10 µM; in data set [6], 0.72 µM. For the same compound, the concentration for half-maximal inhibition (IC50) in data set [19] was 0.39 µM; in data set [11], more than 10 µM; in data set [20] it was 0.325 µM; in data set [13], more than 10 µM. This compound gave a Kinetic solubility in [8] of 169 µM. Besides, the Peff in data set [9] is 8.24 10^-8cm/s. Further, the % control in data set [21] came out at 56%.
